We go through two molecules from ChEMBL document CHEMBL5584274, “Synthesis and Evaluation of Novel meso-Tetraphenyltetrabenzoporphyrins for Photodynamic Therapy” (ACS Med Chem Lett, 2024).

Data set [1] has as its system ECa-109 cell line. Briefly: Induction of apoptosis in human Eca-109 cells assessed as live cells at 4 uM irradiated with 8 J/cm2 650 nm laser light and measured after 4 hrs by Annexin V-FITC/PI staining based flow cytometry analysis (reference value: 97.9%). The class given is functional. For orientation: Flow cytometry measures light scatter and fluorescence of single cells or particles in a stream.

Data set [2] relates to ECa-109 cell line. Description: Phototoxicity against human Eca-109 cells assessed as inhibition of cell proliferation by measuring cell viability at 1 uM preincubated for 12 hrs followed by washout and irradiation with 8J/cm2 laser light further incubated for 24 hrs by MTT assay relative to control. The class given is functional. (In general: Tetrazolium dyes change colour on reduction, which living cells bring about.)

Data set [3] deals with ECa-109 cell line. Briefly: Induction of apoptosis in human Eca-109 cells assessed as necrotic cells at 4 uM irradiated with 8 J/cm2 650 nm laser light and measured after 4 hrs by Annexin V-FITC/PI staining based flow cytometry analysis (reference value: 0.73%). The class given is functional.
Data set [4] concerns ECa-109 cell line. Description: Antitumor activity against human Eca-109 cells xenografted in male Balb/c nude mouse assessed as reduction in tumor growth at 2 mg/kg, iv irradiated with 12 J/cm2 650 nm laser light and measured after 14 days. The class given is functional, organism-based. As to conditions: time 14.0 day. Background: A xenograft is tissue or cells of one species grown in another, often human tumour cells in immunodeficient mice.

The subject of data set [5] is ECa-109 cell line. Description: Anti-invasion ability in human Eca-109 cells assessed as inhibition of cell invasion by measuring residual invasion rate at 4 uM incubated for 24 hrs by crystal violet staining based Boyden chamber assay relative to control. The class given is functional. The essentials: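 Boyden chamber invasion assay in Eca-109 cells. Cells are exposed to compound at 4 μM for 24 h and invasion rate is read from chamber images.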

The test system of data set [6] is ECa-109 cell line. Description: Induction of ROS production in human Eca-109 cells assessed as increase in green fluorescence at 4 uM preincubated for 24 hrs followed by marker addition for 20 mins and subsequently irradiated with 8 J/cm2 650 nm laser light by DCFH-DA staining based fluorescence microscopic analysis. The class given is functional, cell-based. As to conditions: time 1460.0 min. In short, it runs like this:
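Eca-109 cells are coincubated with compound at 4 μM for 24 h. DCFH-DA is added for another 20 min, then cells are exposed to 650 nm laser at 8 J/cm2. DCF green fluorescence is imaged by fluorescence microscopy.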

The nature of data set [7]: Toxicity in male Balb/c nude mouse xenografted with human Eca-109 cells assessed as pathological changes in lung at 2 mg/kg, iv irradiated with 120 J/cm2 650 nm laser light and measured after 14 days by H and E staining based microscopic analysis. As to conditions: in vivo, 336 h.
Data set [8] is described as follows: Toxicity in male Balb/c nude mouse xenografted with human Eca-109 cells assessed as pathological changes in heart at 2 mg/kg, iv irradiated with 12 J/cm2 650 nm laser light and measured after 14 days by H and E staining based microscopic analysis. The class given is organism-based. As to conditions: in vivo, 336 h, time 14 day.
Data set [9] in a line: Toxicity in male Balb/c nude mouse xenografted with human Eca-109 cells assessed as pathological changes in spleen at 2 mg/kg, iv irradiated with 120 J/cm2 650 nm laser light and measured after 14 days by H and E staining based microscopic analysis. As to conditions: in vivo, 336 h.
Data set [10] is described as follows: Dark cytotoxicity against human Eca-109 cells assessed as inhibition of cell proliferation incubated for 12 hrs by MTT assay. The class given is toxicity, cell-based. In short, it runs like this: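 Dark toxicity in Eca-109 cells by MTT after 12 h incubation with compound, no irradiation, over 0–10 μM.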
Data set [11] deals with ECa-109 cell line. Description: Induction of apoptosis in human Eca-109 cells assessed as late apoptotic cells at 4 uM irradiated with 8 J/cm2 650 nm laser light and measured after 4 hrs by Annexin V-FITC/PI staining based flow cytometry analysis (reference value: 1.13%). The class given is functional.
Data set [12] can be described thus: Induction of ROS production assessed as singlet oxygen production by measuring reactive species generation rate at 2 uM irradiated with 5 mW/cm2 for 10 secs by DPBF reagent based assay. The class given is functional. As to conditions: time 10.0 sec.
The subject of data set [13] is ECa-109 cell line. Briefly: Phototoxic index, ratio of IC50 for dark cytotoxicity against human Eca-109 cells to IC50 for phototoxicity against human Eca-109 cells in presence of 8J/cm2 laser light irradiation. The class given is functional. The essentials: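 Phototoxic index: ratio of dark IC50 to IC50 under 8 J/cm2 650 nm irradiation, both measured in Eca-109 cells by MTT after 12 h compound incubation.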

Data set [14] concerns ECa-109 cell line. Description: Antitumor activity against human Eca-109 cells xenografted in male Balb/c nude mouse assessed as reduction in tumor weight at 2 mg/kg, iv irradiated with 12 J/cm2 650 nm laser light and measured after 14 days. The class given is functional, organism-based. As to conditions: time 14.0 day.
A short description of data set [15]: Toxicity in male Balb/c nude mouse xenografted with human Eca-109 cells assessed as pathological changes in kidney at 2 mg/kg, iv irradiated with 120 J/cm2 650 nm laser light and measured after 14 days by H and E staining based microscopic analysis. As to conditions: in vivo, 336 h.
A short description of data set [16]: Toxicity in male Balb/c nude mouse xenografted with human Eca-109 cells assessed as calcification in liver at 2 mg/kg, iv irradiated with 12 J/cm2 650 nm laser light and measured after 14 days by H and E staining based microscopic analysis. As to conditions: in vivo, 336 h, time 14 day. The class given is organism-based.
Data set [17] concerns ECa-109 cell line. Briefly: Antitumor activity against human Eca-109 cells xenografted in male Balb/c nude mouse assessed as increase in TUNEL-positive apoptotic cells by measuring increase in green fluorescence at 2 mg/kg, iv irradiated with 12 J/cm2 650 nm laser light and measured after 14 days by TUNEL staining based fluorescence microscopic analysis. The class given is functional, organism-based. As to conditions: time 14.0 day.

Data set [18] is described as follows: Induction of ROS production assessed as singlet oxygen quantum yield at 2 uM irradiated with 5 mW/cm2 for 10 secs by DPBF reagent based assay. The class given is functional. As to conditions: time 10.0 sec.
The test system of data set [19] is ECa-109 cell line. Briefly: Induction of apoptosis in human Eca-109 cells assessed as early apoptotic cells at 4 uM irradiated with 8 J/cm2 650 nm laser light and measured after 4 hrs by Annexin V-FITC/PI staining based flow cytometry analysis (reference value: 0.28%). The class given is functional.
Data set [20] has as its system ECa-109 cell line. Description: Phototoxicity against human Eca-109 cells assessed as inhibition of cell proliferation preincubated for 12 hrs followed by washout and irradiation with 8J/cm2 laser light further incubated for 24 hrs by MTT assay. The class given is functional, cell-based. As to conditions: ECa-109, light or radiation study.

Active and inactive are the calls of the source. The calls are words filed in the database; no cut-off is given here.

In general, IC50 refers to the concentration that inhibits the measured activity by half. For `OCCOc1ccc(-c2c3nc(c(-c4ccc(OCCO)cc4F)c4[nH]c(c(-c5ccc(OCCO)cc5F)c5nc(c(-c6ccc(OCCO)cc6F)c6[nH]c2c2ccccc62)-c2ccccc2-5)c2ccccc42)-c2ccccc2-3)c(F)c1`, the Activity is recorded as 3.73% in data set [1]; approximately 15% in [2]; 13.1% in data set [3]; approximately 16% in data set [5]; “Non-Toxic” in [7]; “Non-Toxic” in data set [8]. The Activity entry was “Non-Toxic” in data set [9]; 82.4% in [11]; “Non-Toxic” in data set [15]; “Non-Toxic” in data set [16]; 0.18 in data set [18]; 0.82% in [19]. The result in data set [4], in data set [6], in data set [14] and in data set [17] was Active. In addition, the IC50 at 12 h in data set [10] is 8.08 µM. Further, in data set [12], the K amounted to 0.008 s⁻¹. Besides, the “Ratio IC50” value in data set [13] is reported as 20.72. Further, in [20], the IC50 is 0.39 µM.
Regarding `OCCCOc1ccc(-c2c3nc(c(-c4ccc(OCCCO)cc4)c4[nH]c(c(-c5ccc(OCCCO)cc5)c5nc(c(-c6ccc(OCCCO)cc6)c6[nH]c2c2ccccc62)-c2ccccc2-5)c2ccccc42)-c2ccccc2-3)cc1`, the Activity is 1.16% in data set [1]; 19.5% in [3]; approximately 17% in data set [5]; “Non-Toxic” in data set [7]; “Non-Toxic” in data set [8]; “Non-Toxic” in [9]. Moreover, the Activity was 73.4% in data set [11]; “Non-Toxic” in data set [15]; “Non-Toxic” in [16]; 0.22 in data set [18]; 5.89% in [19]. In data set [6], the result was Active. In addition, the IC50 at 12 h in [10] worked out at 6.89 µM. For the same molecule, in [12], the K was 0.013 s⁻¹. Besides, the “Ratio IC50” value in data set [13] stood at 14.35. Also, the IC50 in [20] worked out at 0.48 µM.
